From ChEMBL document CHEMBL3232760 (Bioorg Med Chem, 2014)
Active and inactive are the calls of the source. The calls are words filed in the database; no cut-off is given here.

Tests used:
Format in all cases: cell-based
[1] = target: T1, Estrogen receptor beta (Homo sapiens, UniProt Q92731); assay: Antagonist activity at human Gal4-fused ER-beta expressed in HEK293 cells assessed as inhibition of 17beta-estradiol-induced effect at 3 uM by luciferase reporter gene assay
In short: (§1)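 Antagonist mode in transfected HEK293 GAL4-ER luciferase system, with cells co-treated with 0.3 nM 17beta-estradiol. Compound added 8 h post-transfection, 16–20 h treatment, luciferase normalized to beta-galactosidase, triplicate means.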

[2] = target: T2, Estrogen receptor (Homo sapiens) (UniProt P03372); assay: Antagonist activity at human Gal4-fused ER-alpha expressed in HEK293 cells assessed as inhibition of 17beta-estradiol-induced effect at 3 uM by luciferase reporter gene assay; in short: as §1
T2 sequence (whole entry): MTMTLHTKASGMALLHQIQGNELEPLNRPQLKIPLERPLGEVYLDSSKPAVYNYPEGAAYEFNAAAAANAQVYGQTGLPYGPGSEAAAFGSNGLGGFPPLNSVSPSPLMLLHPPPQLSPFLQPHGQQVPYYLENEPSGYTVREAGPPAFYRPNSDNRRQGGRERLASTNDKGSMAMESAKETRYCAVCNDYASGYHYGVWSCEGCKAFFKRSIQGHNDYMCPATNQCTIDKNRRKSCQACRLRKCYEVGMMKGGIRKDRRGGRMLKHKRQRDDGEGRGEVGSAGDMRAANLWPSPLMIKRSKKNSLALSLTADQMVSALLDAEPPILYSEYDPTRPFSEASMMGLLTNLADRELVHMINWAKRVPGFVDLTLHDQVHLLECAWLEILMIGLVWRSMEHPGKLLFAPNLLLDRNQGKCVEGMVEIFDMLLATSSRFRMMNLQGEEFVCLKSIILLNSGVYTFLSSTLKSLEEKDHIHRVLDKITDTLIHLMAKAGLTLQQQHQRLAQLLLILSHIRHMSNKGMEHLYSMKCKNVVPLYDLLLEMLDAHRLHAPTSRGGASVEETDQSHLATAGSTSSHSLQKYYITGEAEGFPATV

[3] = target: T3, Steryl-sulfatase (Homo sapiens) (UniProt P08842); assay: Inhibition of steroid sulfatase in human MCF7 cells assessed as conversion of [3H]E1S to [3H]E1 and [3H]E2 at 0.1 uM after 5 hrs by liquid scintillation counting
T3 sequence (whole entry): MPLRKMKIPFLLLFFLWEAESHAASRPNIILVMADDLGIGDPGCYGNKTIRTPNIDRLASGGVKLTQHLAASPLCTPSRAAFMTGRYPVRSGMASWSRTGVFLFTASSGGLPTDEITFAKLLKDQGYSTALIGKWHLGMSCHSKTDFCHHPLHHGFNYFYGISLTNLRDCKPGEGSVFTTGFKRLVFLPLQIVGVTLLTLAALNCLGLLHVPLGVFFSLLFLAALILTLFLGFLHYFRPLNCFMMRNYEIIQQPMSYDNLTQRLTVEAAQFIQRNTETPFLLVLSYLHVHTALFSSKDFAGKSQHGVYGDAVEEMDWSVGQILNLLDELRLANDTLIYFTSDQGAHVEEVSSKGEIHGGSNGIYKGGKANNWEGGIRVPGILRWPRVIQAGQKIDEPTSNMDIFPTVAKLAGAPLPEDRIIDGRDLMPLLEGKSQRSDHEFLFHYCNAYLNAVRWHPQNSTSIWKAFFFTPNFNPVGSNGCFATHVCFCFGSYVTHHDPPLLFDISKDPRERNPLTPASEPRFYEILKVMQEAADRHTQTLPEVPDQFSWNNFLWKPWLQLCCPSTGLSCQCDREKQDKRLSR
In short: (§2)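 MCF-7 homogenate (freeze–thaw five times, diluted in Tris–EDTA, centrifuged 15,000g 4 °C 15 min, supernatant adjusted to 0.2 mg/mL protein by Bradford) incubated with [3H]E1S (final 10 nM) and inhibitor at 37 °C for 5 h. Toluene extraction of [3H]E1 plus [3H]E2, liquid scintillation counting; 1 uM STX64 defined 100%; triplicate.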

[4] = target: T3, Steryl-sulfatase (Homo sapiens); assay: Inhibition of steroid sulfatase in human MCF7 cells assessed as conversion of [3H]E1S to [3H]E1 and [3H]E2 at 1 uM after 5 hrs by liquid scintillation counting; in short: as §2
[5] = target: T2, Estrogen receptor (Homo sapiens); assay: Agonist activity at human Gal4-fused ER-alpha expressed in HEK293 cells at 10 uM by luciferase reporter gene assay relative to 17beta-estradiol
In short: (§3)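 Agonist mode: HEK293 cells in phenol-red-free DMEM with 5% FBS, 37 °C, 5% CO2, calcium phosphate cotransfected with GAL4-responsive MH100(UAS)x4-tk-LUC reporter, ER receptor fragment plasmid and beta-galactosidase plasmid. Compound added 8 h post-transfection, cells harvested 16–20 h later. Luciferase normalized to beta-galactosidase, triplicate means.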

[6] = target: T1, Estrogen receptor beta; assay: Antagonist activity at human Gal4-fused ER-beta expressed in HEK293 cells assessed as inhibition of 17beta-estradiol-induced effect by luciferase reporter gene assay
In short: (§4)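 With 0.3 nM 17beta-estradiol present, HEK293 cells calcium phosphate cotransfected with GAL4-responsive luciferase reporter, ER plasmid and beta-galactosidase were treated 8 h post-transfection for 16–20 h. Normalized luciferase, triplicate means; antagonism expressed as IC50 (nM).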

[7] = target: T1, Estrogen receptor beta; assay: Agonist activity at human Gal4-fused ER-beta expressed in HEK293 cells at 10 uM by luciferase reporter gene assay relative to 17beta-estradiol; in short: as §3
[8] = target: T4, Steryl-sulfatase (Homo sapiens, UniProt P08842); assay: Inhibition of steroid sulfatase in human MCF7 cells assessed as conversion of [3H]E1S to [3H]E1 and [3H]E2 after 5 hrs by liquid scintillation counting; in short: as §2
T4 sequence (P08842 whole entry): T3 sequence (whole entry)

[9] = target: T5, Estrogen receptor (Homo sapiens, UniProt P03372); assay: Agonist activity at human Gal4-fused ER-alpha expressed in HEK293 cells by luciferase reporter gene assay
T5 sequence (P03372 whole entry): T2 sequence (whole entry)
In short: (§5)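 GAL4-ER fusion reporter in HEK293 (phenol-red-free DMEM, 5% FBS), calcium phosphate transfection with MH100(UAS)x4-tk-LUC and beta-galactosidase control; compounds given 8 h after transfection, harvest at 16–20 h. Luciferase/beta-galactosidase ratio, triplicate means; agonism expressed as EC50 (nM).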

[10] = target: T1, Estrogen receptor beta; assay: Agonist activity at human Gal4-fused ER-beta expressed in HEK293 cells by luciferase reporter gene assay; in short: as §5
[11] = target: T5, Estrogen receptor; assay: Antagonist activity at human Gal4-fused ER-alpha expressed in HEK293 cells assessed as inhibition of 17beta-estradiol-induced effect by luciferase reporter gene assay; in short: as §4
[12] = target: T1, Estrogen receptor beta; assay: Antagonist activity at human Gal4-fused ER-beta expressed in HEK293 cells assessed as inhibition of 17beta-estradiol-induced effect at 1 uM by luciferase reporter gene assay; in short: as §1

T1 sequence (Q92731 whole entry, the tested form may be a part): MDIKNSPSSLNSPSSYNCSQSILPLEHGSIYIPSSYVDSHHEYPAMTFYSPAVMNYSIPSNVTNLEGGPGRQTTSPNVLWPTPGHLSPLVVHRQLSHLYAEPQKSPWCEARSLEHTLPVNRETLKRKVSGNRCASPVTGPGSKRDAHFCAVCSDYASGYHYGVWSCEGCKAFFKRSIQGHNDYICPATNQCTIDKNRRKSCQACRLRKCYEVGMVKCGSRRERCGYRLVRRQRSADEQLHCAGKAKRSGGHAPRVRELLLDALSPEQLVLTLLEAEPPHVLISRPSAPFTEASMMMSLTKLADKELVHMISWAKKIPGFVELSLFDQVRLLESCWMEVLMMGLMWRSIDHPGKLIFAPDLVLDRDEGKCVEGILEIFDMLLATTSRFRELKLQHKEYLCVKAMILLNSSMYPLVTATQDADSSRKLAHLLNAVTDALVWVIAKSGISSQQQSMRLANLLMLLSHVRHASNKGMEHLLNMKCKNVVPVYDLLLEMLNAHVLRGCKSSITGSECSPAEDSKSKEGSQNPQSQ

SMILES	inhibition [1]	inhibition [2]	inhibition [3] [%]	inhibition [4] [%]	Activity [5]	Activity [7]	other results
CCC[Si](CCC)(c1ccc(OS(N)(=O)=O)c(C)c1)c1ccc(OS(N)(=O)=O)c(C)c1	18%	87.1%	< 10	18.7			
CC(C)(c1ccc(O)cc1)c1ccc(O)cc1 [BISPHENOL A]		36.1%			28.7%		IC50 ([6]; hek293): Not Active
CC[Si](CC)(c1ccc(OS(N)(=O)=O)c(C)c1)c1ccc(OS(N)(=O)=O)c(C)c1	47.2%	94.8%	22.6	82.6	inactive	inactive	IC50 [8]: 170 nM
CCCCC(CCCC)(c1ccc(O)c(C)c1)c1ccc(O)c(C)c1							EC50 [9]: Not Active; EC50 [10]: Not Active
CC(C)(c1ccc(OS(N)(=O)=O)cc1)c1ccc(OS(N)(=O)=O)cc1	7.79%	6.63%	< 10	< 10	9.5%	inactive	
CCCC(CCC)(c1ccc(OS(N)(=O)=O)c(C)c1)c1ccc(OS(N)(=O)=O)c(C)c1	43.9%	54.9%	< 10	21.1			
CN(C)S(=O)(=O)Oc1ccc([Si](C)(C)c2ccc(OS(=O)(=O)N(C)C)cc2)cc1			< 10	< 10			
CCC(CC)(c1ccc(O)c(C)c1)c1ccc(O)c(C)c1							IC50 [11]: 3.53 nM; EC50 [9]: Not Active; EC50 [10]: Not Active
Oc1ccc(Cc2ccc(O)cc2)cc1		22.6%					IC50 ([6]; hek293): Not Active
NS(=O)(=O)Oc1ccc(Cc2ccc(OS(N)(=O)=O)cc2)cc1	2.25%		< 10	50.1			EC50 [9]: Active; IC50 [8]: 1020 nM
CCCC(CCC)(c1ccc(O)c(C)c1)c1ccc(O)c(C)c1						6.1%	EC50 [9]: Not Active
C[Si](C)(c1ccc(O)cc1)c1ccc(O)cc1		50.9%	< 10	< 10	25.3%		IC50 ([6]; hek293): Not Active
NS(=O)(=O)Oc1ccc2c3c(c(=O)oc2c1)CCCCC3				100			
C[Si](C)(c1ccc(O)cc1)c1ccc(OS(N)(=O)=O)cc1			25.2	76.4			
CCC(CC)(c1ccc(OS(N)(=O)=O)cc1)c1ccc(OS(N)(=O)=O)cc1	49.3%	53.2%	11	29.9	inactive	inactive	
CCC(CC)(c1ccc(O)cc1)c1ccc(O)cc1						9.3%	IC50 [11]: 118 nM; EC50 [9]: Not Active
C[Si](C)(c1ccc(OS(N)(=O)=O)cc1)c1ccc(OS(N)(=O)=O)cc1	inactive	inactive	35.8	81.9	10.8%	16.7%	
CCCC[Si](CCCC)(c1ccc(OS(N)(=O)=O)c(C)c1)c1ccc(OS(N)(=O)=O)c(C)c1	inactive	16.4%	< 10	16.4			
Oc1ccc(Sc2ccc(O)cc2)cc1					37.8%		IC50 ([6]; hek293): Not Active
CCC(CC)(c1ccc(OS(N)(=O)=O)c(C)c1)c1ccc(OS(N)(=O)=O)c(C)c1	49.3%	36.7%	< 10	25.4	inactive	inactive	
CCCCC(CCCC)(c1ccc(OS(N)(=O)=O)c(C)c1)c1ccc(OS(N)(=O)=O)c(C)c1	inactive	42.5%	10.3	28			
CCC[Si](CCC)(c1ccc(O)c(C)c1)c1ccc(O)c(C)c1					5.6%	4.9%	IC50 [11]: 26.2 nM; IC50 ([6]; read-out: IC50): 804 nM
NS(=O)(=O)Oc1ccc(Sc2ccc(OS(N)(=O)=O)cc2)cc1	inactive		57.1	89.7		82.8%	EC50 [9]: Active; IC50 [8]: 88 nM
CC[Si](CC)(c1ccc(O)c(C)c1)c1ccc(O)c(C)c1	53.5%						IC50 [11]: 29.7 nM
CC[Si](CC)(c1ccc(O)cc1)c1ccc(O)cc1					7.1%	11.9%	IC50 [11]: 115 nM; inhibition [12]: 53%
CC[Si](CC)(c1ccc(OS(N)(=O)=O)cc1)c1ccc(OS(N)(=O)=O)cc1	62.8%	100%	62	96.4	inactive	1.1%	
